Test results from ChEMBL document CHEMBL4387757, “Synthesis and molecular modeling of novel non-sulfonylureas as hypoglycemic agents and selective ALR2 inhibitors” (Bioorg Med Chem, 2019).

Experiments:
Mus musculus [1] = assay: Antihyperglycemic activity in alloxan-induced diabetic BALB/c mouse model assessed as blood glucose level at 10 mg/kg measured immediately by glucometry analysis; type: functional
In short: (§1)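 Diabetic BALB/c mice; blood sampled before dosing (0 h) and again at 2, 4, 6 and 8 h to measure blood glucose (mg/dl). Values are means ± SEM from three trials.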

Mus musculus [2] = assay: Antihyperglycemic activity in alloxan-induced diabetic BALB/c mouse model assessed as blood glucose level at 10 mg/kg measured after 8 hrs by glucometry analysis; type: functional; in short: as §1
[3] = target: T1, Aldo-keto reductase family 1 member B1 (Homo sapiens, UniProt P15121); assay: Inhibition of ALR2 (unknown origin) using sodium dl-glyceraldehyde as substrate preincubated for 10 mins followed by substrate addition by UV-spectrophotometry analysis
In short: (§2)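 Enzyme activity followed by UV spectrophotometry as the decrease in NADPH absorbance at 340 nm. Valproic acid served as positive control for ALR1, sorbinil for ALR2.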

[4] = target: Aldo-keto reductase family 1 member A1 (Homo sapiens, UniProt P14550); assay: Inhibition of ALR1 (unknown origin) using sodium d-glucoronate as substrate preincubated for 10 mins followed by substrate addition by UV-spectrophotometry analysis; in short: as §2
Sequence of Aldo-keto reductase family 1 member A1 (P14550 2-325 limits assumed): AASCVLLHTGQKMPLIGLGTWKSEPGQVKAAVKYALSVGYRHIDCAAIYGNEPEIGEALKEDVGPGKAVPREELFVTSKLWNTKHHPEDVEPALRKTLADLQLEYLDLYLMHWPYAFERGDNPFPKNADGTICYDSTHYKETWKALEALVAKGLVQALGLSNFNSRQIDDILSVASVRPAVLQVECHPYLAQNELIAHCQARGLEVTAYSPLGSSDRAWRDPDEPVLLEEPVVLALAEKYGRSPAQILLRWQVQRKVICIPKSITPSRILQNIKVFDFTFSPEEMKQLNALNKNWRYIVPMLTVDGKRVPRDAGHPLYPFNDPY

Mus musculus [5] = assay: Antihyperglycemic activity in alloxan-induced diabetic BALB/c mouse model assessed as blood glucose level at 10 mg/kg measured after 4 hrs by glucometry analysis; type: functional; in short: as §1
Mus musculus [6] = assay: Antihyperglycemic activity in alloxan-induced diabetic BALB/c mouse model assessed as blood glucose level at 10 mg/kg measured after 6 hrs by glucometry analysis; type: functional; in short: as §1
Mus musculus [7] = assay: Antihyperglycemic activity in alloxan-induced diabetic BALB/c mouse model assessed as reduction in blood glucose level at 10 mg/kg measured after 8 hrs by glucometry analysis relative to control; type: functional
In short: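 Diabetic BALB/c mice; blood glucose measured at 0 h and at 2, 4, 6 and 8 h. Percent inhibition of blood glucose was calculated at 8 h. Three trials.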

[8] = target: T1, Aldo-keto reductase family 1 member B1; assay: Selectivity index, ratio of IC50 for ALR1 (unknown origin) to IC50 for ALR2 (unknown origin)
Mus musculus [9] = assay: Antihyperglycemic activity in alloxan-induced diabetic BALB/c mouse model assessed as blood glucose level at 10 mg/kg measured after 2 hrs by glucometry analysis; type: functional; in short: as §1

SMILES | IC50 [3] [µM] | IC50 [4] [µM] | Ratio IC50 [8] | Activity (Mus musculus [1]) [mg/dL] | Activity (Mus musculus [2]) [mg/dL] | Activity (Mus musculus [5]) [mg/dL] | Activity (Mus musculus [6]) [mg/dL] | inhibition in vivo at 10 mg/kg (Mus musculus [7]) [%] | Activity (Mus musculus [9]) [mg/dL]
CCOc1cc(CC(=O)N[C@@H](CC(C)C)c2ccccc2N2CCCCC2)ccc1C(=O)O [REPAGLINIDE] | – | – | – | 392 | 94 | 259 | 160 | 66.1 | 313
COc1ccc(NC(=O)CN2C(=O)NC3(C2=O)c2ccccc2-c2ccccc23)cc1 | 2.87 | 24.3 | 8.45 | 320 | 370 | 237 | 279 | – | 258
O=C(CN1C(=O)NC2(C1=O)c1ccccc1-c1ccccc12)Nc1ccc(Cl)cc1Cl | 0.37 | 35.5 | 96 | 398 | 63 | 223 | 168 | 84.3 | 290
Cc1ccc(NC(=O)CN2C(=O)NC3(C2=O)c2ccccc2-c2ccccc23)cc1 | 6.21 | 10.9 | 1.76 | 358 | 167 | 283 | 211 | 53.4 | 314
O=C(CN1C(=O)NC2(C1=O)c1ccccc1-c1ccccc12)Nc1ccc(Br)cc1 | 0.93 | 30.3 | 32.6 | 452 | 85 | 218 | 173 | 81.1 | 331

Second part, led by results:

IC50 [3] [µM] | IC50 [4] [µM] | Ratio IC50 [8] | SMILES | Activity (Mus musculus [1]) [mg/dL] | Activity (Mus musculus [2]) [mg/dL] | Activity (Mus musculus [5]) [mg/dL] | Activity (Mus musculus [6]) [mg/dL] | inhibition in vivo at 10 mg/kg (Mus musculus [7]) [%] | Activity (Mus musculus [9]) [mg/dL]
10.2 | 6.43 | 0.63 | Cc1ccc(NC(=O)CN2C(=O)NC3(CCCCC3)C2=O)cc1 | 387 | 115 | 268 | 197 | 70.3 | 305
2.76 | 25.8 | 9.36 | COc1ccc(NC(=O)CN2C(=O)NC3(CCCCC3)C2=O)cc1 | 370 | 163 | 299 | 231 | 56.1 | 322
0.72 | 31.2 | 43.4 | O=C(CN1C(=O)NC2(CCCCC2)C1=O)Nc1ccc(Br)cc1 | 459 | 69 | 276 | 182 | 85.1 | 386
1.13 | 20.7 | 18.3 | O=C(CN1C(=O)NC2(CCCCC2)C1=O)Nc1ccc(Cl)cc1 | 406 | 85 | 242 | 170 | 79.2 | 347
1.95 | 32.9 | 16.9 | O=C(CN1C(=O)NC2(CCCCC2)C1=O)Nc1ccc(Cl)cc1Cl | 384 | 121 | 269 | 217 | 68.5 | 319
1.03 | 22.2 | 21.6 | O=C(CN1C(=O)NC2(C1=O)c1ccccc1-c1ccccc12)Nc1ccc(Cl)cc1 | 460 | 90 | 234 | 189 | 80.4 | 350
